Laboratory results as given in ChEMBL document CHEMBL2029235, “Bio-inspired synthesis and biological evaluation of a colchicine-related compound library” (Bioorg Med Chem Lett, 2012).

Test system: HT-29
Experiment: Cytotoxicity against human HT-29 cells
Conditions: not given

| Structure (SMILES) | IC50 |
| --- | --- |
| COc1cc2c(c(OC)c1OC)-c1ccc(OC)c(=O)cc1[C@@H](NC(C)=O)CC2 [COLCHICINE] | 0.008 µM |

Test system: HT-29
Experiment: Cytotoxicity against human HT-29 cells after 96 hrs by MTT assay
Type: functional, cell-based
Conditions: HT-29, 96 h
Outline: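 HT-29 cells in RPMI-1640 with 10% newborn calf serum, 37 °C, 5% CO2. Seeded at 5 × 10^3 cells/well and grown 24 h, then given fresh medium with graded compound concentrations for 96 h. MTT (5 mg/mL stock) added for 1–2 h at 37 °C. Formazan dissolved in DMSO and read at 570 nm; viability taken as absorbance fraction of untreated wells. Run in triplicate, mean ± SD.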

| Structure (SMILES) | IC50 |
| --- | --- |
| COc1cc2c(c(OC)c1OC)-c1c(OC(=O)Oc3ccccc3)c(OC)cc3ccnc(c13)CC2 | 0.132 µM |
| COc1cc2c(c(OC)c1OC)-c1c(OC(=O)Oc3ccccc3)c(OC)cc3c1[C@H](CC2)N(C)CC3=O | 30.8 µM |
| COc1cc2c3c(c1O)-c1c(cc(OC)c(OC)c1OC)CC[C@@H]3N(C)CC2=O | 22.5 µM |
| COc1cc2ccnc3c2c(c1O)-c1c(cc(OC)c(OC)c1OC)CC3 | 0.179 µM |
| COc1cc2c3c(c1O)-c1c(cc(OC)c(OC)c1OC)CC[C@@H]3N(S(C)(=O)=O)C(O)C2=O (some centres undefined) | > 50 µM |
| COC1=CC2(C=C(OC)C1=O)CC[C@H]1c3c(cc(OC)c(O)c32)CCN1S(=O)(=O)C(F)(F)F | 46.5 µM |
| COC1=C[C@@]23CCN(C(=O)C(F)(F)F)[C@@H](CCc4cc(OC)c(OC)c(OC)c42)C3=CC1=O | > 50 µM |
| COc1cc2c3c(c1O)-c1c(cc(OC)c(OC)c1OC)CC[C@@H]3N(S(=O)(=O)C(F)(F)F)CC2 | 10.4 µM |
| COc1cc2c(cc1OC(C)=O)[C@@H]1CCc3cc(OC)c(OC)c(OC)c3[C@H]2CN1C(=O)C(F)(F)F | 40.8 µM |
| COc1cc2c(cc1O)[C@@H]1CCc3cc(OC)c(OC)c(OC)c3[C@H]2CN1C(=O)C(F)(F)F | 27.8 µM |
| COc1cc2c(cc1O)[C@@H]1CCc3cc(OC)c(OC)c(OC)c3[C@H]2CN1C(C)=O | > 50 µM |
| COc1cc2c(cc1O)[C@@H]1CCc3cc(OC)c(OC)c(OC)c3[C@H]2CN1S(=O)(=O)c1ccc(C)cc1 | 10.8 µM |
| COC1=CC2=C3c4c(c(OC)cc5ccnc(c45)CC2)O[C@]3(OC)C1=O | 23.9 µM |
| COc1cc2c(c(OC)c1OC)[C@H]1CN(S(=O)(=O)c3ccc(C)cc3)[C@@H](CC2)C2=CC(=O)C(=O)C=C21 | 6.6 µM |
| COc1cc2c(c(OC)c1OC)-c1c(OS(C)(=O)=O)c(OC)cc3ccnc(c13)CC2 | 24.4 µM |
| COc1cc2c(c(OC)c1OC)-c1c(OC(C)=O)c(OC)cc3c1[C@H](CC2)N(C(=O)C(F)(F)F)C=C3 | 1.25 µM |
| COc1cc2c3c(c1O)-c1c(cc(OC)c(OC)c1OC)CC[C@@H]3N(C(C)=O)CC2 | 13.3 µM |
| COc1cc2c(cc1O)[C@@H]1CCc3cc(OC)c(OC)c(OC)c3[C@H]2CN1S(C)(=O)=O | 11.6 µM |
| COc1cc2c(cc1O)[C@H](CCc1cc(OC)c(OC)c(OC)c1)N(C(=O)C(F)(F)F)CC2 | > 50 µM |
| COC1=CC2(C=C(OC)C1=O)CC[C@H]1c3c(cc(OC)c(O)c32)CCN1C | > 50 µM |
| COc1cc2c(c(OC)c1OC)-c1c(OC(=O)c3ccccc3)c(OC)cc3ccnc(c13)CC2 | 2.56 µM |
| COc1cc2c(c(OC)c1OC)-c1c(OS(=O)(=O)C(F)(F)F)c(OC)cc3c1C(=CC2)N(S(=O)(=O)C(F)(F)F)C=C3 | 10.1 µM |

| Structure (SMILES) | IC50 |
| --- | --- |
| COc1cc2c(c(OC)c1OC)-c1c(OC(C)=O)c(OC)cc3ccnc(c13)CC2 | 0.189 µM |
| COc1cc2c3c(c1O)-c1c(cc(OC)c(OC)c1OC)CC[C@@H]3N(C(=O)C(F)(F)F)C=C2 | 0.684 µM |
| COc1cc2c3c(c1O)-c1c(cc(OC)c(OC)c1OC)CC[C@@H]3N(S(=O)(=O)C(F)(F)F)CC2=O | 1.16 µM |
| COc1cc2c(c(OC)c1OC)-c1c(OC(=S)n3ccnc3)c(OC)cc3ccnc(c13)CC2 | 0.293 µM |
| COc1cc2c(cc1OC)[C@H]1CCc3cc(OC)c(OC)c(OC)c3[C@@H](C2)N1C | > 50 µM |
| COc1cc2c(c(OC)c1OC)-c1c(OC(C)=O)c(OC)cc3c1[C@H](CC2)N(C)CC3=O | 27.2 µM |
| COc1cc2c3c(c1O)-c1c(cc(OC)c(OC)c1OC)CC[C@@H]3N(S(C)(=O)=O)CC2 | 7.95 µM |
| COC1=CC2(C=C(OC)C1=O)CC[C@H]1c3c(cc(OC)c(O)c32)CCN1C(C)=O | 45.9 µM |
| COc1cc2c(c(OC)c1OC)-c1c(OC(=O)C3CCCCC3)c(OC)cc3ccnc(c13)CC2 | 0.99 µM |
| COc1cc2c(cc1O)[C@H]1CCc3cc(OC)c(OC)c(OC)c3[C@@H](C2)N1Cc1ccccc1 | 9.1 µM |
| COc1cc2c3c(c1O)-c1c(cc(OC)c(OC)c1OC)CC[C@@H]3N(C(=O)C(F)(F)F)CC2 | 6.45 µM |
| COC1=C[C@@]23CCN(S(C)(=O)=O)[C@@H](CCc4cc(OC)c(OC)c(OC)c42)C3=CC1=O | > 50 µM |
| COC1=C[C@@]23CCN(C(C)=O)[C@@H](CCc4cc(OC)c(OC)c(OC)c42)C3=CC1=O | 37.8 µM |
| COc1cc2c(c(OC)c1OC)-c1c(OC(=O)OCC(Cl)(Cl)Cl)c(OC)cc3ccnc(c13)CC2 | 0.229 µM |
| COc1cc2c(c(OC)c1OC)-c1c(OS(=O)(=O)C(F)(F)F)c(OC)cc3ccnc(c13)CC2 | 24.6 µM |
| COc1cc2c(cc1O)[C@H]1CCc3cc(OC)c(OC)c(OC)c3[C@@H](C2)N1C | > 50 µM |
| COc1cc2c(cc1OC(C)=O)[C@H]1CCc3cc(OC)c(OC)c(OC)c3[C@@H](C2)N1C | 43.5 µM |
| COC(=O)Oc1c(OC)cc2ccnc3c2c1-c1c(cc(OC)c(OC)c1OC)CC3 | 0.182 µM |
| COC1=C[C@@]23CCN(S(=O)(=O)C(F)(F)F)[C@@H](CCc4cc(OC)c(OC)c(OC)c42)C3=CC1=O | 15.7 µM |
| COc1cc2c(cc1OC(C)=O)[C@H]1CCc3cc(OC)c(OC)c(OC)c3[C@@H](C2)N1Cc1ccccc1 | 21.7 µM |
| COC1=C[C@@]23CCN(S(=O)(=O)c4ccc(C)cc4)[C@@H](CCc4cc(OC)c(OC)c(OC)c42)C3=CC1=O | 42.7 µM |
